Experimental findings from ChEMBL document CHEMBL2203222, “Mannich bases of scutellarein as thrombin-inhibitors: design, synthesis, biological activity and solubility” (Bioorg Med Chem, 2012) are described below.

The nature of series [1]: Absolute bioavailability in po dosed Beagle dog. The conditions noted are these: in vivo. It counts as ADME, organism-based, Canis lupus familiaris.
The subject of series [2] is Plasma. The experiment in a line: Antithrombin activity in New Zealand white rabbit plasma assessed as activated partial thromboplastin time at 25 uM by coagulometer. It counts as functional, Oryctolagus cuniculus.
The subject of series [3] is Radical scavenging activity. Put plainly: Antioxidant activity assessed as inhibition of DPPH radical by spectrophotometric analysis […]. Format: functional. The method, boiled down:
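Sample in DMSO mixed with an equal volume of 0.2 mM ethanolic DPPH. Test compounds spanned […], alongside reference antioxidants and a DMSO control. Reaction ran 30 min at 25 °C, then absorbance was read at 517 nm on a microplate reader. Scavenging % = (1 − A_test/A_control) × 100, with A_control taken from DMSO alone.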

Series [4] can be described thus: Solubility of the compound in water by UV-visible spectrophotometry relative to scutellarein. Format: physicochemical.
The test system of series [5] is Plasma. Put plainly: Antithrombin activity in New Zealand white rabbit plasma assessed as fibrinogen content at 25 uM by coagulometer. Format: functional, Oryctolagus cuniculus.
Series [6] is described as follows: Solubility of the compound in water by UV-visible spectrophotometry. It counts as physicochemical.
In series [7] the test system is Plasma. Put plainly: Antithrombin activity in New Zealand white rabbit plasma assessed as prothrombin time at 25 uM by coagulometer. Format: functional, Oryctolagus cuniculus.
Series [8] concerns Plasma. Put plainly: Antithrombin activity in New Zealand white rabbit plasma assessed as thrombin time at 25 uM by coagulometer. It counts as functional, Oryctolagus cuniculus.

One may read the bioavailability as dose-corrected exposure relative to a reference, in per cent. What is called IC50 is the concentration that gives 50% inhibition. In general, solubility refers to how much of the substance goes into solution per volume.

Values after ≈ are worked out from the molar mass of the structure shown.

For `O=C(O)[C@H]1O[C@@H](Oc2cc3oc(-c4ccc(O)cc4)cc(=O)c3c(O)c2O)[C@H](O)[C@@H](O)[C@@H]1O` [SCUTELLARIN], in series [1], the bioavailability was found to be 0.4%.

Consider `O=c1cc(-c2ccc(O)cc2)oc2c(CN3CCOCC3)c(O)c(O)c(O)c12`, for which the APTT with Plasma [2] is 35.48 s. In series [3], the IC50 stood at 30.9 µM. In addition, in series [4], the “fold change (FC)” value is 1.67. Further, in the series on Plasma [5], the Activity is 5.26 g/L. Besides, the solubility in series [6] came out at 11.6 µM (≈ 4.48 µg/mL). For the same molecule, the PT in the series with Plasma [7] came to 7.84 s. For the same molecule, the TT in the series on Plasma [8] turned out to be 14.48 s.

For `CC(C)N(Cc1c(O)c(O)c(O)c2c(=O)cc(-c3ccc(O)cc3)oc12)C(C)C`, in the series with Plasma [2], the APTT was found to be 34.52 s. Further, the IC50 in series [3] was found to be 30.1 µM. In series [4], the “fold change (FC)” value is given as 1.15. The Activity in the series with Plasma [5] is on record as 5.54 g/L. Also, the solubility in series [6] amounted to 7.97 µM (≈ 3.18 µg/mL). Also, the PT with Plasma [7] is 7.47 s. Further, the TT in the series on Plasma [8] worked out at 11.75 s.

Take `CN(C)Cc1c(O)c(O)c(O)c2c(=O)cc(-c3ccc(O)cc3)oc12`: the APTT in the series on Plasma [2] was 34.23 s. For the same molecule, the IC50 in series [3] turned out to be 26.5 µM. The “fold change (FC)” value in series [4] is given as 1.23. The Activity in the series with Plasma [5] is 5.56 g/L. Moreover, the solubility in series [6] turned out to be 8.58 µM (≈ 2.95 µg/mL). The PT in the series on Plasma [7] is given as 7.45 s. In addition, the TT in the series with Plasma [8] came to 12.58 s.

Take `O=c1cc(-c2ccc(O)cc2)oc2cc(O)c(O)c(O)c12` [SCUTELLAREIN]: the APTT with Plasma [2] is reported as 33.36 s. The IC50 in series [3] is 24 µM. Also, in the series on Plasma [5], the Activity was 5.96 g/L. In series [6], the solubility worked out at 6.95 µM (≈ 1.99 µg/mL). Besides, the PT with Plasma [7] is listed as 7.34 s. In the series with Plasma [8], the TT is on record as 10.25 s.

On to `CN1CCN(Cc2c(O)c(O)c(O)c3c(=O)cc(-c4ccc(O)cc4)oc23)CC1`, for which the APTT in the series on Plasma [2] is reported as 35.42 s. In addition, in series [3], the IC50 came to 32.5 µM. Moreover, in series [4], the “fold change (FC)” value amounted to 1.05. Also, in the series with Plasma [5], the Activity was 5.46 g/L. Besides, the solubility in series [6] turned out to be 7.28 µM (≈ 2.9 µg/mL). For the same molecule, in the series on Plasma [7], the PT turned out to be 7.71 s. In addition, the TT in the series with Plasma [8] stood at 14.4 s.

Consider `CCCCN1CCN(Cc2c(O)c(O)c(O)c3c(=O)cc(-c4ccc(O)cc4)oc23)CC1`, for which, in the series on Plasma [2], the APTT came out at 35.01 s. Further, the IC50 in series [3] came to 32.7 µM. Besides, in series [4], the “fold change (FC)” value amounted to 1.31. In addition, in the series with Plasma [5], the Activity is 5.56 g/L. In series [6], this molecule yielded a solubility of 9.11 µM (≈ 4.01 µg/mL). Besides, the PT in the series on Plasma [7] came to 7.4 s. For the same molecule, in the series with Plasma [8], the TT amounted to 13.45 s.

As to `CCN1CCN(Cc2c(O)c(O)c(O)c3c(=O)cc(-c4ccc(O)cc4)oc23)CC1`, the APTT in the series on Plasma [2] was determined as 35.15 s. Also, the IC50 in series [3] worked out at 32.4 µM. In addition, the “fold change (FC)” value in series [4] is on record as 1.02. Moreover, the Activity in the series on Plasma [5] worked out at 5.54 g/L. In series [6], this molecule showed a solubility of 7.07 µM (≈ 2.92 µg/mL). In addition, the PT in the series with Plasma [7] is listed as 7.41 s. Moreover, the TT in the series with Plasma [8] was determined as 14.13 s.

On to `CCN(CC)Cc1c(O)c(O)c(O)c2c(=O)cc(-c3ccc(O)cc3)oc12`, for which, in the series with Plasma [2], the APTT came to 34.62 s. The IC50 in series [3] amounted to 25 µM. In addition, the “fold change (FC)” value in series [4] is listed as 1.11. Moreover, the Activity in the series on Plasma [5] is on record as 5.36 g/L. Besides, the solubility in series [6] was 7.71 µM (≈ 2.86 µg/mL). Further, the PT with Plasma [7] is 7.55 s. In the series with Plasma [8], the TT was found to be 12.63 s.
